ChEMBL document CHEMBL1154235, “Rational design and semisynthesis of betulinic acid analogues as potent topoisomerase inhibitors” (J Nat Prod, 2009)
The source made the active and inactive calls. The calls are words filed in the database; no cut-off is given here.

Tests used:
UACC-62 = test: Cytotoxicity against human UACC62 cells assessed as cell growth at 10 uM; format: functional; settings: read-out: Activity
SF-539 = test: Cytotoxicity against human SF539 cells assessed as cell growth at 10 uM; format: functional; settings: read-out: Activity
Procedure, shortened: (§1)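 Single-dose screen at 10 µM against the 60 human cell line panel, run by the NCI Developmental Therapeutics Program and scored as cell growth.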

CCRF-CEM = test: Cytotoxicity against human CCRF-CEM cells assessed as cell growth at 10 uM; format: functional; settings: read-out: Activity; procedure, shortened: as §1
T47D = test: Cytotoxicity against human T47D cells assessed as cell growth at 10 uM; format: functional; settings: read-out: Activity
LOX IMVI = test: Cytotoxicity against human LOXIMVI cells assessed as cell growth at 10 uM; format: functional; settings: read-out: Activity; procedure, shortened: as §1
SF-295 = test: Cytotoxicity against human SF295 cells assessed as cell growth at 10 uM; format: functional; settings: read-out: Activity; procedure, shortened: as §1
EKVX = test: Cytotoxicity against human EKVX cells assessed as cell growth at 10 uM; format: functional; settings: read-out: Activity; procedure, shortened: as §1
OVCAR-5 = test: Cytotoxicity against human OVCAR5 cells assessed as cell growth at 10 uM; format: functional; settings: read-out: Activity; procedure, shortened: as §1
KM12 = test: Cytotoxicity against human KM12 cells assessed as cell growth at 10 uM; format: functional; settings: read-out: Activity; procedure, shortened: as §1
SN12C = test: Cytotoxicity against human SN12C cells assessed as cell growth at 10 uM; format: functional; settings: read-out: Activity; procedure, shortened: as §1
RPMI-8226 = test: Cytotoxicity against human RPMI8226 cells assessed as cell growth at 10 uM; format: functional; settings: read-out: Activity; procedure, shortened: as §1
MDA-MB-231 = test: Antiproliferative activity against human MDA-MB-231 cells after 3 days by MTT assay; format: functional, cell-based; settings: MDA-MB-231, 72 h
Procedure, shortened: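 MDA-MB-231 cells kept in RPMI 1640 with 10% heat-inactivated FBS and 25 mM HEPES at 37 °C in 5% CO2. Plated at about 15 000/well and preincubated 1 day, then exposed to compound for 3 days at 37 °C, with doses in triplicate. MTT added for 4 h, formazan dissolved in detergent overnight at room temperature in the dark, OD read at 580 nm against a cell-free blank. Cell numbers from a calibration curve; IC50 from dose-response curves.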

DU-145 = test: Cytotoxicity against human DU145 cells assessed as cell growth at 10 uM; format: functional; settings: read-out: Activity; procedure, shortened: as §1
[1] = target: DNA topoisomerase 2-alpha (Homo sapiens) (UniProt P11388); test: Inhibition of topoisomerase 2 alpha catalytic activity assessed as decatenation of kinetoplast DNA at 100 uM after 15 mins by agarose gel electrophoresis
DNA topoisomerase 2-alpha (Homo sapiens), sequence (P11388 whole entry): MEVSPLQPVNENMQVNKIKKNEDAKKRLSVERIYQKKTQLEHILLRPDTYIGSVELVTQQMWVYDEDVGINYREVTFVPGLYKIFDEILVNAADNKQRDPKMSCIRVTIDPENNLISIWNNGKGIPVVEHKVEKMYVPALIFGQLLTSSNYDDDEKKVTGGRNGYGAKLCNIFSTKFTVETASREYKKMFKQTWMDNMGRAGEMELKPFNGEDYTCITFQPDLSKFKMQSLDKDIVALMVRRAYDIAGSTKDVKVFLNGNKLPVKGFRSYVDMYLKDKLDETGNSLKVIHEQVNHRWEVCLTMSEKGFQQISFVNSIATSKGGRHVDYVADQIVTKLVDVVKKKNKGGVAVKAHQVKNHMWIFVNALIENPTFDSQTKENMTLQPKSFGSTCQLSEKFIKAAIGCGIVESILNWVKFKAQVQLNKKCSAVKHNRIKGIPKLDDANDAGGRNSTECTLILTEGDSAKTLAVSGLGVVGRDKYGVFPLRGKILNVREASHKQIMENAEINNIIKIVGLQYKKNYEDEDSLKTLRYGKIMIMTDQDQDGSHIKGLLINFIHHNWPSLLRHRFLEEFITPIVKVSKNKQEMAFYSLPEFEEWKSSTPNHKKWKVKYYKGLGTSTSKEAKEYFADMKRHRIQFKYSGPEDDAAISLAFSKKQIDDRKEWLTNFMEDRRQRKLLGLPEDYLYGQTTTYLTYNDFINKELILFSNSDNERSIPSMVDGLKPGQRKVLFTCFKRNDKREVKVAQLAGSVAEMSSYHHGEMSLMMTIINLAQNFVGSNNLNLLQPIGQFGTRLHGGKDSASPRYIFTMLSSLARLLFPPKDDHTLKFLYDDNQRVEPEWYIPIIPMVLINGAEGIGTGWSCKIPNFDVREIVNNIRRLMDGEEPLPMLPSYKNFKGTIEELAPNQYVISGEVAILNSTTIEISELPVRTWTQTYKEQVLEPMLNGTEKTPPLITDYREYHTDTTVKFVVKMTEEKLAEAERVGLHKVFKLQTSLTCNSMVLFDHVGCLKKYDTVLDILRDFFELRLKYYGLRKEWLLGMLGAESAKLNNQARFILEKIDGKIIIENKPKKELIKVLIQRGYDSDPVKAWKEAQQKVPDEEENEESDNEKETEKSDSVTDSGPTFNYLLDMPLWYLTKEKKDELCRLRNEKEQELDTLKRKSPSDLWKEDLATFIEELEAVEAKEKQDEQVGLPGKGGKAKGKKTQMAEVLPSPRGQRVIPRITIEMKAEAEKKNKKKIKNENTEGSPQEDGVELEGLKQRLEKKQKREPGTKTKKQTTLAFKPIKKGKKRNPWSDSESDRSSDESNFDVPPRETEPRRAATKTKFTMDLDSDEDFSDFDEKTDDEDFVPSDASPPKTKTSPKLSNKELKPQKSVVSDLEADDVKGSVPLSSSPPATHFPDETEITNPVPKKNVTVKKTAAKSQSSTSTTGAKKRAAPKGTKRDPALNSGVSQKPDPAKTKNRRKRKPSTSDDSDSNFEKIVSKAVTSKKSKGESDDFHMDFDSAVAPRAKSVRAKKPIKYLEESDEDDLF

OVCAR-3 = test: Cytotoxicity against human OVCAR-3 cells assessed as cell growth at 10 uM; format: functional; settings: read-out: Activity; procedure, shortened: as §1
RXF 393 = test: Cytotoxicity against human […] cells assessed as cell growth at 10 uM; format: functional; settings: read-out: Activity; procedure, shortened: as §1
HT-29 = test: Cytotoxicity against human HT-29 cells assessed as cell growth at 10 uM; format: functional; settings: read-out: Activity; procedure, shortened: as §1
NCI-H23 = test: Cytotoxicity against human NCI-H23 cells assessed as cell growth at 10 uM; format: functional; settings: read-out: Activity; procedure, shortened: as §1
COLO 205 = test: Cytotoxicity against human COLO205 cells assessed as cell growth at 10 uM; format: functional; settings: read-out: Activity; procedure, shortened: as §1
U-251 = test: Cytotoxicity against human U251 cells assessed as cell growth at 10 uM; format: functional; settings: read-out: Activity
ACHN = test: Cytotoxicity against human ACHN cells assessed as cell growth at 10 uM; format: functional; settings: read-out: Activity; procedure, shortened: as §1
MCF7 = test: Cytotoxicity against human MCF7 cells assessed as cell growth at 10 uM; format: functional; settings: read-out: Activity; procedure, shortened: as §1
[2] = target: T1, DNA topoisomerase 1 (Homo sapiens) (UniProt P11387); test: Inhibition of topoisomerase 1 catalytic activity assessed as relaxation of supercoiled plasmid DNA at 100 uM after 30 mins by agarose gel electrophoresis
T1 sequence (whole entry): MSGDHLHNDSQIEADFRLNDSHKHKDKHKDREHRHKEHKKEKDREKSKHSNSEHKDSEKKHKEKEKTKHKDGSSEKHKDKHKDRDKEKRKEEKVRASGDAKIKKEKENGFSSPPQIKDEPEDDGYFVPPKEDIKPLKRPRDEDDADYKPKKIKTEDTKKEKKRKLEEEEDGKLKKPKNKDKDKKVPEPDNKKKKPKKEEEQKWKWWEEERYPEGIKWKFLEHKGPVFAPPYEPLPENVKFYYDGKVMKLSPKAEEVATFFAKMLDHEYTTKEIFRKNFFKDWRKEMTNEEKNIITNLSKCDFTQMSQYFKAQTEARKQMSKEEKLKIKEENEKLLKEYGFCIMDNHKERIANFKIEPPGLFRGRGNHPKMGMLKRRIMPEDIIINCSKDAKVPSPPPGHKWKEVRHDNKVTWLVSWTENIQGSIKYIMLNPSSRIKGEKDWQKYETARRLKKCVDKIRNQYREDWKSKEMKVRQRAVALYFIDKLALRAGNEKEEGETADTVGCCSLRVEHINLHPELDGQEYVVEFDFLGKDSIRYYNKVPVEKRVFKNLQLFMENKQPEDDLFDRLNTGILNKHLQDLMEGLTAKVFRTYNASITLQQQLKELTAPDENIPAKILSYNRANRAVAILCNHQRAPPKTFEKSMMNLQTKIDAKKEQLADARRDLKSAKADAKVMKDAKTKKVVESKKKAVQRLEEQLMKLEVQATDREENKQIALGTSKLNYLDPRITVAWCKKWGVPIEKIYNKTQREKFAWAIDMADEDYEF
Procedure, shortened: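 Compound at 100 µM final with topoisomerase I (2U), 37 °C 30 min. Stopped with 1% SDS, proteinase K digestion, 1% agarose TAE gel, ethidium bromide stain, imaging quantitation. Scored 0 to 3+ against camptothecin.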

A549 = test: Cytotoxicity against human A549 cells assessed as cell growth at 10 uM; format: functional; settings: read-out: Activity; procedure, shortened: as §1
HCT-15 = test: Cytotoxicity against human HCT15 cells assessed as cell growth at 10 uM; format: functional; settings: read-out: Activity; procedure, shortened: as §1
OVCAR-8 = test: Cytotoxicity against human OVCAR8 cells assessed as cell growth at 10 uM; format: functional; settings: read-out: Activity; procedure, shortened: as §1
[3] = Cytotoxicity against human Hs 578T cells assessed as cell growth at 10 uM; format: functional; settings: read-out: Activity; procedure, shortened: as §1
TK-10 = test: Cytotoxicity against human TK10 cells assessed as cell growth at 10 uM; format: functional; settings: read-out: Activity
SF-268 = test: Cytotoxicity against human SF268 cells assessed as cell growth at 10 uM; format: functional; settings: read-out: Activity; procedure, shortened: as §1
UACC-257 = test: Cytotoxicity against human UACC257 cells assessed as cell growth at 10 uM; format: functional; settings: read-out: Activity
SNB-19 = test: Cytotoxicity against human SNB19 cells assessed as cell growth at 10 uM; format: functional; settings: read-out: Activity; procedure, shortened: as §1
786-0 = test: Cytotoxicity against human 786-0 cells assessed as cell growth at 10 uM; format: functional; settings: read-out: Activity; procedure, shortened: as §1
MDA-MB-435 = test: Cytotoxicity against human MDA-MB-435 cells assessed as cell growth at 10 uM; format: functional; settings: read-out: Activity; procedure, shortened: as §1
A498 = test: Cytotoxicity against human A498 cells assessed as cell growth at 10 uM; format: functional; settings: read-out: Activity; procedure, shortened: as §1
HCC 2998 = test: Cytotoxicity against human HCC2998 cells assessed as cell growth at 10 uM; format: functional; settings: read-out: Activity; procedure, shortened: as §1

Molecule `C=C(C)[C@@H]1CC[C@]2(C(O)=S)CC[C@]3(C)[C@H](CC[C@@H]4[C@@]5(C)CC[C@H](O)C(C)(C)[C@@H]5CC[C@]43C)[C@@H]12` has a growth at 10 µM (UACC-62) of 96.8%, a growth at 10 µM (SF-539) of 111% and a growth at 10 µM (CCRF-CEM) of 99.1%. For the same molecule, the growth at 10 µM (T47D) was 98.5%, the growth at 10 µM (LOX IMVI) was 101% and the growth at 10 µM (SF-295) was 98.4%. It also gave a growth at 10 µM (EKVX) of 103%, a growth at 10 µM (OVCAR-5) of 119% and a growth at 10 µM (KM12) of 84.7%. The growth at 10 µM (SN12C) was 102%, the growth at 10 µM (RPMI-8226) was 113% and the IC50 (MDA-MB-231) was over 25 µM. For the same molecule, the growth at 10 µM (DU-145) was 130%, the inhibition [1] was “Active” and the growth at 10 µM (OVCAR-3) was 94.9%. For the same molecule, the growth at 10 µM (RXF 393) was 112%, the growth at 10 µM (HT-29) was 112% and the growth at 10 µM (NCI-H23) was 93.4%. It also gave a growth at 10 µM (COLO 205) of 129%, a growth at 10 µM (U-251) of 105% and a growth at 10 µM (ACHN) of 96.3%. The growth at 10 µM (MCF7) was 100%, the inhibition [2] was “inactive” and the growth at 10 µM (A549) was 93%. It also gave a growth at 10 µM (HCT-15) of 104%, a growth at 10 µM (OVCAR-8) of 101% and a growth at 10 µM [3] of 105%. The growth at 10 µM (TK-10) was 94.2%, the growth at 10 µM (SF-268) was 92.7% and the growth at 10 µM (UACC-257) was 105%. For the same molecule, the growth at 10 µM (SNB-19) was 113%, the growth at 10 µM (786-0) was 93.8% and the growth at 10 µM (MDA-MB-435) was 91.3%. The growth at 10 µM (A498) was 129% and the growth at 10 µM (HCC 2998) was 128%.
